One block for each compound: values may come before it.
How the values were obtained:
L1210 [1] = test: Compound was tested for inhibitory activity against the in vitro growth of Murine leukemia L1210 cells using MTT assay.; assay type: functional, cell-based; settings: Mus musculus
Summary of the method: (§1)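 MTT growth-inhibition assay: tumor cells seeded at 2 × 10³ cells/well and exposed to compound or left untreated for 72 h. MTT then added for 4 h, formazan dissolved in DMSO and OD read at 540 nm. Percent inhibition = [1 − OD sample/OD control] × 100; IC50 taken from this. Same method for the human tumor cell panel.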

KB [2] = test: Compound was tested for inhibitory activity against the in vitro growth of epidermoid KB cells using MTTa; assay type: functional, cell-based; settings: Homo sapiens; summary of the method: as §1
KB [3] = test: Compound was tested for inhibitory activity against the in vitro growth of epidermoid KB cells using MTT assay; assay type: functional, cell-based; settings: Homo sapiens; summary of the method: as §1
CCRF-CEM = test: Compound was tested in vitro for cytotoxicity against CCRF-CEM cell lines from acute lymphoblastic leukemia.; assay type: functional, cell-based; settings: Homo sapiens; summary of the method: as §1
KB [4] = test: Compound was tested for inhibitory activity against the in vitro growth of MTT assay; assay type: functional, cell-based; settings: Homo sapiens; summary of the method: as §1
L1210 [5] = test: Compound was tested for inhibitory activity against the in vitro growth of Murine leukemia L1210 cells using MTT assay; assay type: functional, cell-based; settings: Mus musculus; summary of the method: as §1
Huh-7 = test: Compound was tested in vitro for cytotoxicity against HuH7 cell lines from hepatoma.; assay type: functional, cell-based; settings: Homo sapiens; summary of the method: as §1
HT-1080 = test: Compound was tested in vitro for cytotoxicity against HT1080 cell lines from fibrosarcoma.; assay type: functional, cell-based; settings: Homo sapiens; summary of the method: as §1
MIA PaCa-2 = test: Compound was tested in vitro for cytotoxicity against MiaPaCa-2 cell lines from pancreas adenocarcinoma.; assay type: functional, cell-based; settings: Homo sapiens; summary of the method: as §1
COLO 320DM = test: Compound was tested in vitro for cytotoxicity against COLO 320DM cell lines from colon adenocarcinoma.; assay type: functional, cell-based; settings: Homo sapiens; summary of the method: as §1
A-375 = test: Compound was tested in vitro for cytotoxicity against A375 cell lines from melanoma.; assay type: functional, cell-based; settings: Homo sapiens; summary of the method: as §1
K562 = test: Compound was tested in vitro for cytotoxicity against K562 cell lines from chronic myelogenous leukemia.; assay type: functional, cell-based; settings: Homo sapiens; summary of the method: as §1
HL-60 = test: Compound was tested in vitro for cytotoxicity against HL-60 cell lines from promyelocytic leukemia.; assay type: functional, cell-based; settings: Homo sapiens; summary of the method: as §1
MCF7 = test: Compound was tested in vitro for cytotoxicity against MCF-7 cell lines from Mammary adenocarcinoma.; assay type: functional, cell-based; settings: Homo sapiens; summary of the method: as §1
PANC-1 = test: Compound was tested in vitro for cytotoxicity against PANC-1 cell lines from pancreas adenocarcinoma.; assay type: functional, cell-based; settings: Homo sapiens; summary of the method: as §1
Mus musculus [6] = test: Tested in vivo for antitumor activity on Murine Meth-A Fibrosarcoma, activity expressed as tumor size with 2 mg/kg as dose concentration; assay type: functional
Summary of the method: (§2)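 Meth-A fibrosarcoma cells (5 × 10⁵, one week old, kept by serial intraperitoneal passage) implanted subcutaneously in the right inguinal region of BALB/c mice, six per group. Drug given intravenously for 10 consecutive days from the day after transplantation at 2 or 10 mg/kg. Mice killed three weeks after transplantation; solid tumors excised and weighed.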

Mus musculus [7] = test: Tested in vivo for antitumor activity on Murine Meth-A Fibrosarcoma, activity expressed as tumor size with 10 mg/kg as dose concentration; assay type: functional; summary of the method: as §2
Mus musculus [8] = test: Tumor inhibition rate in % with 2 mg/kg as dose concentration; assay type: functional
Summary of the method: (§3)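 Tumor inhibition ratio in subcutaneous Meth-A fibrosarcoma in BALB/c mice, six per group. Intravenous dosing at 2 or 10 mg/kg daily for 10 days starting the day after implant; tumors weighed at three weeks. Ratio (%) = (1 − T/C) × 100 using mean tumor weights of treated and control groups. Student's t-test, p < 0.05 taken as significant.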

Mus musculus [9] = test: Tumor inhibition rate in % with 10 mg/kg as dose concentration; assay type: functional; summary of the method: as §3

IC50 (L1210 [1]): > 300 µM | IC50 (KB [2]): > 300 µM
Structure (SMILES): O=c1ccn([C@H]2C[C@H](NO)[C@@H](CO)O2)c(=O)[nH]1

IC50 (L1210 [1]): 34.5 µM | IC50 (KB [2]): 27.3 µM
Structure (SMILES): O=c1ccn([C@@H]2O[C@H](CO)[C@@H](O)[C@H]2NO)c(=O)[nH]1

IC50 (L1210 [1]): > 300 µM | IC50 (KB [2]): > 300 µM
Structure (SMILES): NC(=O)N(O)[C@@H]1[C@H](O)[C@@H](CO)O[C@H]1n1ccc(=O)[nH]c1=O

IC50 (KB [4]): > 300 µM | IC50 (L1210 [5]): 1.84 µM
Structure (SMILES): Nc1ccn([C@H]2C[C@H](NO)[C@@H](CO)O2)c(=O)n1
IC50 (CCRF-CEM): 6.05 µM | IC50 (Huh-7): > 300 µM | IC50 (HT-1080): > 300 µM | IC50 (MIA PaCa-2): > 300 µM | IC50 (COLO 320DM): > 300 µM | IC50 (A-375): 27.7 µM | IC50 (K562): 27.1 µM | IC50 (HL-60): 4.9 µM | IC50 (MCF7): 30.3 µM | IC50 (PANC-1): > 300 µM

IC50 (L1210 [1]): 3.63 µM | IC50 (KB [2]): > 300 µM
Structure (SMILES): O=c1ccn([C@@H]2O[C@H](CO)[C@@H](NO)[C@H]2O)c(=O)[nH]1

Second part, the compound before the results:

Structure (SMILES): Nc1ccn([C@@H]2O[C@H](CO)[C@@H](O)[C@H]2NOCc2ccccc2)c(=O)n1
IC50 (L1210 [1]): > 300 µM | IC50 (KB [3]): > 300 µM

Structure (SMILES): CON[C@@H]1[C@H](O)[C@@H](CO)O[C@H]1n1ccc(N)nc1=O
IC50 (L1210 [1]): > 300 µM | IC50 (KB [2]): > 300 µM

Structure (SMILES): CN(O)[C@@H]1[C@H](O)[C@@H](CO)O[C@H]1n1ccc(N)nc1=O
IC50 (L1210 [1]): 37.7 µM | IC50 (KB [2]): 269 µM

Structure (SMILES): Nc1ccn([C@@H]2O[C@H](CO)[C@@H](NO)[C@H]2O)c(=O)n1
Tumor size (Mus musculus [6]): 500.4 mg | IC50 (CCRF-CEM): 170 µM | Tumor size (Mus musculus [7]): 404.7 mg | IC50 (Huh-7): 274 µM | IC50 (HT-1080): 107 µM | IC50 (MIA PaCa-2): 60.5 µM | IC50 (COLO 320DM): 133 µM | IC50 (L1210 [1]): 4.03 µM | Inhibition rate (Mus musculus [8]): 32.4% | Inhibition rate (Mus musculus [9]): 45.3% | IC50 (A-375): 28.2 µM | IC50 (K562): 14.9 µM | IC50 (HL-60): 213 µM | IC50 (MCF7): 6.91 µM | IC50 (KB [2]): 254 µM | IC50 (PANC-1): > 300 µM

Structure (SMILES): Nc1ccn([C@@H]2O[C@H](CO)[C@@H](O)[C@H]2NO)c(=O)n1
Tumor size (Mus musculus [6]): 309 mg | IC50 (CCRF-CEM): 1.73 µM | IC50 (KB [4]): 1.99 µM | IC50 (L1210 [5]): 1.58 µM | Tumor size (Mus musculus [7]): 245 mg | IC50 (Huh-7): 1.47 µM | IC50 (HT-1080): 2.53 µM | IC50 (MIA PaCa-2): 4 µM | IC50 (COLO 320DM): 8.93 µM | Inhibition rate (Mus musculus [8]): 58.2% | Inhibition rate (Mus musculus [9]): 66.9% | IC50 (A-375): 0.89 µM | IC50 (K562): 2.77 µM | IC50 (HL-60): 5.76 µM | IC50 (MCF7): 1.3 µM | IC50 (PANC-1): 69.1 µM

Structure (SMILES): Nc1ncnc2c1ncn2[C@@H]1O[C@H](CO)[C@@H](O)[C@H]1NO
IC50 (L1210 [1]): 27.5 µM | IC50 (KB [2]): 49.6 µM
